In general, IC50 refers to the concentration at which inhibition is half-maximal. A low value points to greater potency. As usually defined, the Kd is the equilibrium constant for the complex coming apart.

Data on 26 compounds can be found in ChEMBL document CHEMBL1155195 (J Med Chem, 2009).

Calls of active or inactive are those of the source. No cut-off for these calls is given here.

Test [1] relates to U-937. Put plainly: Cytotoxicity against human U937 cells after 72 hrs by sulforhodamine B assay. In kind it is functional, cell-based. Conditions: U-937, 72 h. On the technique in general: In SRB staining, fixed cells bind dye roughly in proportion to their protein.
A short description of test [2]: Binding affinity to zinc assessed as formation of zinc-compound complex by EGTA fluorescence titration assay.
Test [3] deals with SK-MEL-5. The test is described as follows: Zinc chelating activity in human SK-MEL-5 cells assessed as appearance of punctate cytoplasmic staining pattern at 25 uM after 1 hr by immunofluorescent staining-based confocal microscopy. In kind it is functional, cell-based. A digest of the protocol:
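Live SK-MEL-5 cells incubated 1 hour with 25 μM fluorescent derivative, washed with phenol red-free medium, incubated 2 further hours; DNA stained with SYBR green; imaged by multiphoton confocal microscopy for subcellular, punctate cytoplasmic fluorescence.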

The target in test [4] is T1, Caspase-3 (Homo sapiens) (UniProt P42574).
T1 sequence (whole entry): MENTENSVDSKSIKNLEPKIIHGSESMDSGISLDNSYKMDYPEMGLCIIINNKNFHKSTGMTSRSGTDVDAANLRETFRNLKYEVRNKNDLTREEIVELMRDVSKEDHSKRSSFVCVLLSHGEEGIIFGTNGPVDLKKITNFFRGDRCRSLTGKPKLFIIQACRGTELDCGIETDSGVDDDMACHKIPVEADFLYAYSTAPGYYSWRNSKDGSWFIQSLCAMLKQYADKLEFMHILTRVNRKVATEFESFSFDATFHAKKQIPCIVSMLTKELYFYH
Put plainly: Induction of procaspase 3 activation in human SK-MEL-5 cells assessed as caspase 3 cytoplasmic colocalization at 25 uM after 1 hr by immunofluorescent staining-based confocal microscopy in presence of 25 uM caspase 3/7 inhibitor FAM-DEVD-fmk. It is filed as cell-based. A digest of the protocol:
(§1)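 Live SK-MEL-5 cells treated with DMSO or compound (25 μM) together with FAM-DEVD-fmk (25 μM), a fluorescent irreversible active-site caspase-3/-7 label, for 1 hour; washed in phenol red-free medium, incubated 2 hours further, then imaged by multiphoton confocal microscopy.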

Test [5] deals with T1, Caspase-3 (Homo sapiens). Put plainly: Induction of procaspase 3 activation in human SK-MEL-5 cells assessed as caspase 3 cytoplasmic colocalization at 25 uM after 1 hr by immunofluorescent staining-based confocal microscopy. It is filed as cell-based. A digest of the protocol:
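SK-MEL-5 cells given DMSO or 25 μM compound for 1 hour, washed with phenol red-free medium, incubated 2 more hours, fixed, stained with rabbit anti-caspase-3 antibody (recognizes procaspase-3 and caspase-3) plus anti-rabbit Alexa Fluor 647 secondary, mounted and imaged by multiphoton confocal microscopy.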

Test [6] has as its target T1, Caspase-3 (Homo sapiens). The test is described as follows: Activation of 6xHis-tagged recombinant caspase 3 expressed in Escherichia coli BL21 (DE3) at 50 uM after 30 mins in presence of zinc ion.
In test [7] the target is T1, Caspase-3 (Homo sapiens). The test is described as follows: Inhibition of 6xHis-tagged recombinant caspase 3 expressed in Escherichia coli BL21 (DE3) at 10 uM after 30 mins in absence of zinc ion.
Test [8] deals with U-937. Put plainly: Induction of apoptosis in human U937 cells assessed as viable cells at 50 uM after 12 hrs by FITC-conjugated annexin V and propidium iodide staining-based flow cytometry. In kind it is functional. Conditions: U-937, 12 h, read-out: Activity. The gist of the method:
(§2)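 U-937 cells incubated with compound at 50 μM or vehicle for 12 hours, then co-stained with propidium iodide and FITC-labeled Annexin V; Annexin V-positive/PI-negative cells scored as early apoptotic.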
On the technique in general: In flow cytometry, cells or beads pass a laser one at a time.

Test [9] has as its system U-937. Put plainly: Induction of apoptosis in human U937 cells assessed as early apoptotic cells at 50 uM after 12 hrs by FITC-conjugated annexin V and propidium iodide staining-based flow cytometry. It is filed as functional. The gist of the method:
as §2

Test [10] deals with U-937. The test is described as follows: Induction of apoptosis in human U937 cells assessed as late apoptotic cells at 50 uM after 12 hrs by FITC-conjugated annexin V and propidium iodide staining-based flow cytometry. In kind it is functional. A digest of the protocol:
as §2

For test [11], the system named is U-937. The test is described as follows: Induction of apoptosis in human U937 cells assessed as non-viable necrotic cells at 50 uM after 12 hrs by FITC-conjugated annexin V and propidium iodide staining-based flow cytometry. It is filed as functional. The gist of the method:
as §2

For test [12], the target named is T1, Caspase-3 (Homo sapiens). Put plainly: Induction of procaspase 3 activation in human SK-MEL-5 cells at 25 uM after 1 hr by immunofluorescent staining-based confocal microscopy in presence of 25 uM caspase 3/7 inhibitor FAM-DEVD-fmk. In kind it is cell-based. A digest of the protocol: as §1

In test [1], `C=CCc1cc(/C=N/NC(=O)CN2CCN(Cc3ccccc3)CC2)c(O)c(CC=C)c1` had an IC50 of 1.8 µM. Moreover, the Kd in [2] came out at 0.043 µM.
In test [1], `Nc1ccccc1/C=N/NC(=O)CN1CCN(Cc2ccccc2)CC1` had an IC50 above 100 µM. In addition, the Kd in test [2] is above 10 µM.
The corresponding values for `C=CCc1cccc(CNNC(=O)CN2CCN(Cc3ccccc3)CC2)c1O` are 59 µM and above 10 µM.
In turn, `C=CCc1cccc(/C=N/NC(=O)CN2CCN(Cc3cccnc3)CC2)c1O` yielded an IC50 in [1] of 14 µM. In addition, in [2], the Kd amounted to 0.062 µM.
On to `O=C(CN1CCN(Cc2ccccc2)CC1)NCCc1ccccc1O`, for which, in test [1], the IC50 was above 100 µM. The Kd in test [2] is above 10 µM.
The corresponding values for `C=CCc1cccc(/C=N/NC(=O)CN2CCN(Cc3ccncc3)CC2)c1O` are 21 µM and 0.08 µM.
On to `CSc1ccccc1/C=N/NC(=O)CN1CCN(Cc2ccccc2)CC1`, for which the IC50 in [1] is 61 µM. Besides, in [2], the Kd is above 10 µM.
Consider `C=CCc1cccc(/C=N/NC(=O)CN2CCN(Cc3cc(OC)ccc3OC)CC2)c1O`, for which the IC50 in [1] was determined as 1 µM. Besides, the Kd in test [2] came out at 0.039 µM.
`COc1ccc(OC)c(CN2CCN(CC(=O)N/N=C/c3ccccc3O)CC2)c1` showed an IC50 in [1] of 12 µM. In test [2], the Kd was 0.065 µM.
`C=CCc1cccc(/C=N/NC(=O)CN2CCN(Cc3cccc(Cn4cc(CNC(=O)Cc5c(C)c6cc(S(=O)(=O)O)c(N)cc6oc5=O)nn4)c3)CC2)c1O`: the IC50 in test [1] is 14.8 µM. The Kd in test [2] turned out to be 0.061 µM. The result in test [3], in test [4] and in test [5] was Active. In addition, the Activity in test [6] worked out at 20%.
`C=CCc1cccc(/C=N/NC(=O)CN2CCN(Cc3cccc([N+](=O)[O-])c3)CC2)c1O`: the IC50 in test [1] is 4.6 µM. Moreover, in test [2], the Kd was determined as 0.045 µM.
`C=CCc1cccc(/C=N/NC(=O)CC2CCN(C(=O)OC(C)(C)C)CC2)c1O` returned an IC50 in [1] of 6.5 µM. Further, in test [2], the Kd is 0.048 µM. Moreover, the inhibition result in [7] is “Active”.
In turn, `C=CCc1cccc(/C=N/NC(=O)CC2CCN(Cc3ccccc3)CC2)c1O` came in with an IC50 in [1] of 2.8 µM. For the same compound, the Kd in test [2] amounted to 0.044 µM. For the same compound, the inhibition entry in [7] is “Active”.
`C=CCc1cccc(/C=N/NC(=O)CN2CCN(Cc3ccc(F)cc3)CC2)c1O` came in with an IC50 in [1] of 2 µM. Besides, in test [2], the Kd turned out to be 0.048 µM. The viability at 50 µM in test [8] stood at 62%. For the same compound, the values for the Activity in test [9], in test [10] and in [11] were 30%, 8% and 0%, respectively.
In [1], `COC(=O)c1ccccc1/C=N/NC(=O)CN1CCN(Cc2ccccc2)CC1` returned an IC50 above 100 µM. For the same compound, in [2], the dissociation constant Kd was above 10 µM.
`O=C(CN1CCN(Cc2ccccc2)CC1)N/N=C/c1ccccc1Cl` gave an IC50 in test [1] of 57 µM. Also, the Kd in [2] is above 10 µM.
The corresponding values for `O=C(CN1CCN(Cc2ccccc2)CC1)NCc1ccccc1O` are above 100 µM and above 10 µM.
The corresponding values for `O=C(CN1CCN(Cc2ccccc2)CC1)N/N=C/c1ccccc1S` are above 100 µM and above 10 µM.
Regarding `O=C(CN1CCN(Cc2ccccc2)CC1)N/N=C/c1ccccc1SSc1ccccc1/C=N/NC(=O)CN1CCN(Cc2ccccc2)CC1`, the IC50 in [1] is above 100 µM. Moreover, in test [2], the Kd was above 10 µM.
The corresponding values for `O=C(CN1CCN(Cc2ccccc2)CC1)N/N=C/c1ccccc1` are above 100 µM and above 10 µM.
For `C=CCc1cccc(/C=N/NC(=O)CN2CCN(Cc3ccc(OC)cc3)CC2)c1O`, the midpoint of inhibition in [1], the IC50, lay at 2.7 µM. The Kd in test [2] turned out to be 0.047 µM.
`O=C(CN1CCN(Cc2ccccc2)CC1)N/N=C/c1ccccc1C(=O)O` registered an IC50 in test [1] above 100 µM. The Kd in test [2] is above 10 µM.
Regarding `C=CCc1cccc(/C=N/NC(=O)CN2CCN(Cc3ccccc3)CC2)c1O` [PAC-1], half-maximal inhibition in [1] (IC50) required 4.8 µM. Further, in test [2], the Kd worked out at 0.052 µM. The result in test [12] and in test [5] was Active. The viability at 50 µM in [8] turned out to be 58%. In addition, the Activity in test [9] is reported as 31%; in [10], 11%; in test [11], 0%.
The compound `C=CCc1cccc(/C=N/NC(=O)CN2CCC(Cc3ccccc3)CC2)c1O` had an IC50 in test [1] of 2.7 µM. Further, in test [2], the Kd was 0.049 µM. In test [8], the viability at 50 µM was 49%. The Activity in test [9] is recorded as 41%; in test [10], 10%; in [11], 0%.
In turn, `C=CCc1cccc(/C=N/N(C)C(=O)CN2CCN(Cc3ccccc3)CC2)c1O` yielded an IC50 in test [1] of 22 µM. Also, the Kd in [2] was above 10 µM.
As for `C=CCc1cccc(/C=N/NC(=O)CN2CCN(Cc3ccccc3)CC2)c1OC`, in test [1], the IC50 amounted to 32 µM. Further, the Kd in [2] was above 10 µM.
